Source: ChEMBL document CHEMBL1121550, “Amino acid and dipeptide derivatives of daunorubicin. 1. Synthesis, physicochemical properties, and lysosomal digestion” (J Med Chem, 1980)

Key:
Nucleic Acid [1] = assay: Apparent binding affinity to herring sperm DNA at 25 degree Celsius in PBS buffer with pH 7.4; type: nucleic-acid assay; conditions: Clupeidae
In short: (§1)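 Spectral titration: drug at 200 µg/mL in PBS pH 7.4 (NaCl 137 mM, KCl 3 mM, Na2HPO4 8 mM, KH2PO4 1.5 mM) titrated with 0.05–2.00 mL highly polymerized herring sperm DNA (2.34 mg/mL in 0.9% NaCl), made to 4.0 mL. Free and bound drug estimated from absorbance at 475 nm; Scatchard plot (nx/Df vs nx) yields Ka and nmax.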

Nucleic Acid [2] = assay: Maximal binding (nmax) sites to herring sperm DNA. Estimated from Scatchard plots; type: nucleic-acid assay; conditions: Clupeidae; in short: as §1

Row | Structure (SMILES) | Ka (Nucleic Acid [1]) | Maximal binding (Nucleic Acid [2])
1 | CCC(C)C(N)C(=O)NC1CC(O[C@H]2C[C@](O)(C(C)=O)Cc3c(O)c4c(c(O)c32)C(=O)c2c(OC)cccc2C4=O)OC(C)C1O (stereo partly drawn) | 110000 M⁻¹ | 0.19
2 | COc1cccc2c1C(=O)c1c(O)c3c(c(O)c1C2=O)C[C@@](O)(C(C)=O)C[C@@H]3O[C@H]1C[C@H](N)[C@H](O)[C@H](C)O1 | 310000 M⁻¹ | 0.16
3 | COc1cccc2c1C(=O)c1c(O)c3c(c(O)c1C2=O)C[C@@](O)(C(C)=O)C[C@@H]3OC1CC(NC(=O)C(CC(C)C)NC(=O)CN)C(O)C(C)O1 (stereo partly drawn) | 30000 M⁻¹ | 0.14
4 | COc1cccc2c1C(=O)c1c(O)c3c(c(O)c1C2=O)C[C@@](O)(C(C)=O)C[C@@H]3O[C@H]1C[C@H](NC(=O)[C@H](CC(C)C)NC(=O)[C@H](C)N)[C@H](O)[C@H](C)O1 | 20000 M⁻¹ | 0.17
5 | COc1cccc2c1C(=O)c1c(O)c3c(c(O)c1C2=O)C[C@@](O)(C(C)=O)C[C@@H]3OC1CC(NC(=O)C(N)C(C)C)C(O)C(C)O1 (stereo partly drawn) | 110000 M⁻¹ | 0.18
6 | COc1cccc2c1C(=O)c1c(O)c3c(c(O)c1C2=O)C[C@@](O)(C(C)=O)C[C@@H]3OC1CC(NC(=O)CN)C(O)C(C)O1 (stereo partly drawn) | 130000 M⁻¹ | 0.16
7 | COc1cccc2c1C(=O)c1c(O)c3c(c(O)c1C2=O)C[C@@](O)(C(C)=O)C[C@@H]3O[C@H]1C[C@H](NC(=O)[C@H](C)N)[C@H](O)[C@H](C)O1 | 90000 M⁻¹ | 0.19
8 | COc1cccc2c1C(=O)c1c(O)c3c(c(O)c1C2=O)C[C@@](O)(C(C)=O)C[C@@H]3OC1CC(NC(=O)C(N)CC(C)C)C(O)C(C)O1 (stereo partly drawn) | 130000 M⁻¹ | 0.2
9 | COc1cccc2c1C(=O)c1c(O)c3c(c(O)c1C2=O)C[C@@](O)(C(C)=O)C[C@@H]3O[C@H]1C[C@H](NC(=O)[C@H](C)NC(=O)[C@@H](N)CC(C)C)[C@H](O)[C@H](C)O1 | 40000 M⁻¹ | 0.12
